The results in this text go back to ChEMBL document CHEMBL2384909, “Development of Novel Alkene Oxindole Derivatives As Orally Efficacious AMP-Activated Protein Kinase Activators” (ACS Med Chem Lett, 2013).

The target of test [1] is AMPK alpha2/beta1/gamma1 (Homo sapiens) (UniProt P54646+P54619+Q9Y478). Put plainly: Activation of recombinant AMPK alpha2beta1gamma1 (unknown origin) at 20 ug/mL after 2 hrs by scintillation proximity assay relative to AMP. The test is classed as protein-complex assay. On the technique in general: SPA uses beads or plates that emit light when radiolabelled molecules are held near them.

Test [2] deals with AMPK alpha2/beta1/gamma1 (Homo sapiens, UniProt P54619+P54646+Q9Y478). Put plainly: Activation of recombinant AMPK alpha2beta1gamma1 (unknown origin) after 2 hrs by scintillation proximity assay. The class given is protein-complex assay. An outline of the steps: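 Activation of bacterially expressed AMPK α2β1γ1 was measured by scintillation proximity assay. Efficacy is expressed relative to AMP.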

The test system of test [3] is L6. Put plainly: Induction of AMPK-mediated ACC phosphorylation in rat L6 cells by Western blotting analysis. The class given is cell-based.
Test [4] deals with L6. Put plainly: Induction of AMPK phosphorylation in rat L6 cells by Western blotting analysis. The class given is cell-based. In general terms: In western blotting, separated proteins are transferred to a membrane and probed.
Test [5] has as its target T1, 5'-AMP-activated protein kinase catalytic subunit alpha-1 (Homo sapiens, UniProt Q13131). The test is described as follows: Activation of recombinant AMPK alpha1 (1 to 394) (unknown origin) at 20 ug/mL after 2 hrs by scintillation proximity assay relative to PT1.
Target sequence in this assay (Q13131 whole entry, looked up): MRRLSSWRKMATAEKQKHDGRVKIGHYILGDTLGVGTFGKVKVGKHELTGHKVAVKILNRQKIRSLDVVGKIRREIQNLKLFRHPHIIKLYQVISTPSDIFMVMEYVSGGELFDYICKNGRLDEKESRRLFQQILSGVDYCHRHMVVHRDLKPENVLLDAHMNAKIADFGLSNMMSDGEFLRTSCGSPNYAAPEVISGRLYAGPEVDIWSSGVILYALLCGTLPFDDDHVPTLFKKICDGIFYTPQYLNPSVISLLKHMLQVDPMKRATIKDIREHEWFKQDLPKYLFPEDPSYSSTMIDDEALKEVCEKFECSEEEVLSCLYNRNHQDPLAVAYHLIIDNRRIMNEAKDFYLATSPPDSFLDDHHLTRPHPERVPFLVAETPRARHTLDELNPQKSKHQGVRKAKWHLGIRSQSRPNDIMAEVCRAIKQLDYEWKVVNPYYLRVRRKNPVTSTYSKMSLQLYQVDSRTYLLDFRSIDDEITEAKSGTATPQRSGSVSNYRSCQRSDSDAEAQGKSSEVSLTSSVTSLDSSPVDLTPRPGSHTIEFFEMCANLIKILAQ
Test [6] addresses T1, 5'-AMP-activated protein kinase catalytic subunit alpha-1. Put plainly: Activation of recombinant AMPK alpha1 (1 to 394) (unknown origin) after 2 hrs by scintillation proximity assay.
Target sequence in this assay (Q13131 whole entry): as the sequence (Q13131 whole entry, looked up) above
Test [7] can be described thus: Activation of partially purified rat liver AMPK assessed as 33P-phosphorylation of SAMS peptide.
Test [8] in a line: Activation of AMPK in rat primary hepatocytes assessed as inhibition of fatty acid biosynthesis by 14C-acetate incorporation assay. As to conditions: Hepatocyte. The test is classed as cell-based.
Test [9] concerns Mus musculus. The test is described as follows: Antidiabetic activity in diet-induced obese C57BL/6J mouse assessed as reduction in plasma triglyceride at 150 mg/kg, po qd for 4 weeks (reference value: 0.62 +/- 0.02 mM). The class given is functional.
Test [10] addresses 5'-AMP-activated protein kinase catalytic subunit alpha-2 (Homo sapiens, UniProt P54646). Put plainly: Activation of human AMPK alpha2 (1 to 398) expressed in African green monkey COS7 cells. The class given is cell-based, COS-7.
Test [11] addresses T1, 5'-AMP-activated protein kinase catalytic subunit alpha-1. The test is described as follows: Activation of human AMPK alpha1 (1 to 394) expressed in African green monkey COS7 cells. The class given is cell-based, COS-7.
Target sequence in this assay (Q13131 whole entry): as the sequence (Q13131 whole entry, looked up) above

Chain of AMPK alpha2/beta1/gamma1 (P54646 whole entry): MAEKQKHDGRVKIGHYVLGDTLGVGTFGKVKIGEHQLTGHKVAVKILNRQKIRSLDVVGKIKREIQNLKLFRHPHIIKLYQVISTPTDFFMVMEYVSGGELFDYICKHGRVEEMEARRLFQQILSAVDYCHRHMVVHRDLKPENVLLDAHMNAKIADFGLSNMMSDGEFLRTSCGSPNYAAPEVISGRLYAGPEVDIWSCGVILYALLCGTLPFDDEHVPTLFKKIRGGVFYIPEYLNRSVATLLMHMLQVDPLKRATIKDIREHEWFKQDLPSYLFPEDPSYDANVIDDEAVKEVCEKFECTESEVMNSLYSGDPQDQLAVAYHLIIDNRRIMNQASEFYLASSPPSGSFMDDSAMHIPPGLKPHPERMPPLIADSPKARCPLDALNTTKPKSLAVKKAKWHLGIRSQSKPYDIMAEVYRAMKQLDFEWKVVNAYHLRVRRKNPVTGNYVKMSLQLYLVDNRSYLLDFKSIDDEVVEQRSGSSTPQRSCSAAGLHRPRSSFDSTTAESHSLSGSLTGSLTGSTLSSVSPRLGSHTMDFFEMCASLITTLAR
Chain of AMPK alpha2/beta1/gamma1 (P54619 whole entry): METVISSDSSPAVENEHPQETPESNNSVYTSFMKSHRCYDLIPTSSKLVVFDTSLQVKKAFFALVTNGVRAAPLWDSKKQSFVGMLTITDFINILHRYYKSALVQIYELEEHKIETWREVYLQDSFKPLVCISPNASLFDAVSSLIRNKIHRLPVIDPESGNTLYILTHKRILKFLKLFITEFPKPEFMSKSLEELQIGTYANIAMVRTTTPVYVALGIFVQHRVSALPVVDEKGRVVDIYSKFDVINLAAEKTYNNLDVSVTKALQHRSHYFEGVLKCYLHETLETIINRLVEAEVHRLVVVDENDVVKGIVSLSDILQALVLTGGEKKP
Chain of AMPK alpha2/beta1/gamma1 (Q9Y478 whole entry): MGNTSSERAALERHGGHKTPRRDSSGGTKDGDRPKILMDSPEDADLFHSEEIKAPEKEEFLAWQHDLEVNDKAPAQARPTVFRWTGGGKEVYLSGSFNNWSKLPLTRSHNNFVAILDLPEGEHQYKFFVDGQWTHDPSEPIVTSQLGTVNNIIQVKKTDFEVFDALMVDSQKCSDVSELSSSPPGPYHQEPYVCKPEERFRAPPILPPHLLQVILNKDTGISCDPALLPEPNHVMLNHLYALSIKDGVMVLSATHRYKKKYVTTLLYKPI
Chain of AMPK alpha2/beta1/gamma1 (Homo sapiens) (P54619 whole entry partner): as the sequence (P54619 whole entry) above
Chain of AMPK alpha2/beta1/gamma1 (Homo sapiens) (P54646 whole entry): as the sequence (P54646 whole entry) above
Chain of AMPK alpha2/beta1/gamma1 (Homo sapiens) (Q9Y478 2-270 partner limits assumed): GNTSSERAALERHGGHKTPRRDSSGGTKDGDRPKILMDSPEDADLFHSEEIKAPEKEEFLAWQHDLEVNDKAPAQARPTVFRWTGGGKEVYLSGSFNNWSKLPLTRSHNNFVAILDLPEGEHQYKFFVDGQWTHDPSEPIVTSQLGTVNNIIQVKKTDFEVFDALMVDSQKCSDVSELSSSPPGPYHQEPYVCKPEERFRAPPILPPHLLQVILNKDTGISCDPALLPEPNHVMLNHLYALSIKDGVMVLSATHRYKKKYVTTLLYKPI
Chain of 5'-AMP-activated protein kinase catalytic subunit alpha-2 (P54646 whole entry): as the sequence (P54646 whole entry) above

A word on the EC50: it is the midpoint of the concentration-response curve. With `O=C(O)c1ccc(CN2C(=O)/C(=C(\c3ccccc3)c3ccc(Cl)cc3)c3ccccc32)nc1`, in test [1], the Efficacy was found to be 75%. The EC50 in test [2] was determined as 9.2 µM.
The like results for `O=C1/C(=C(\c2ccccc2)c2ccc(Cl)cc2)c2ccccc2N1Cc1ccccc1` were, in that order, 70% and 1 µM.
Consider `O=C(O)c1cccc(CN2C(=O)/C(=C/c3ccc(-c4ccc(F)c(Cl)c4)o3)c3ccccc32)c1`, for which the Activity result in test [3] and in test [4] was “Dose-dependent effect” in each case. Also, in test [1], the Efficacy worked out at 122%. In addition, in [2], the 50% effective concentration (EC50) worked out at 4.8 µM.
With `O=C(O)c1cccc(CN2C(=O)/C(=C/c3ccc(-c4cccc([N+](=O)[O-])c4)o3)c3ccccc32)c1`, the values for the Activity in test [5], in test [3] and in [4] were 341%, “Dose-dependent effect” and “Dose-dependent effect”, respectively. Further, the Efficacy in test [1] was 152%. Further, the EC50 stood at 2.1 µM in [6] and 3.2 µM in test [2].
Turning to `CC(C)/C(=C1\C(=O)N(Cc2cccc(C(=O)O)c2)c2ccccc21)c1ccccc1`, the Efficacy in test [1] was < 50%. Besides, in [2], the 50% effective concentration (EC50) is > 10 µM.
Consider `Cc1cc(-c2ccc(/C=C3\S/C(=N\c4cccc(C(=O)O)c4)NC3=O)o2)c([N+](=O)[O-])cc1C`, for which, in test [5], the Activity was 106%.
`CC(C)/C(=C1\C(=O)N(Cc2cccc(C(=O)O)c2)c2ccccc21)c1ccc(Cl)cc1`: in [1], the Efficacy was determined as 227%. Further, the half-maximal effective concentration (EC50) in test [2] came to 9.9 µM.
The like results for `O=C(O)c1cccc(CN2C(=O)/C(=C(\c3ccccc3)c3ccc(F)c(Cl)c3)c3ccccc32)c1` were, in that order, 105% and 5.9 µM.
As to `O=C(O)c1cccc(CN2C(=O)/C(=C(\c3ccccc3)c3ccccc3Cl)c3ccccc32)c1`, the Efficacy in test [1] is 101%. Further, in test [2], the EC50 came to 1.8 µM.
The like results for `O=C(O)c1cccc(CN2C(=O)/C(=C(/c3ccc(Cl)cc3)C3CCCCC3)c3ccccc32)c1` were, in that order, 103% and 4.6 µM.
The like results for `CC(C)c1ccc(/C(=C2/C(=O)N(Cc3cccc(C(=O)O)c3)c3ccccc32)c2ccccc2)cc1` were, in that order, 97% and 4 µM.
In general, IC50 refers to the concentration that gives 50% inhibition. In the case of `N#Cc1c(O)c2c(-c3ccc(-c4ccccc4O)cc3)csc2[nH]c1=O`, the EC50 in test [7] was found to be 0.8 µM. Besides, in test [8], the IC50 worked out at 3.2 µM.
Consider `COC(=O)c1cc(/N=C2/NC(=O)/C(=C/c3ccc(-c4cc(C)c(C)cc4[N+](=O)[O-])o3)S2)ccc1Cl`, for which the Activity in test [5] is < 50%.
In the case of `CN(C)C(=N)NC(=N)N` [METFORMIN], the Activity in test [9] is recorded as 0.5 mM.
As to `O=C(O)c1cccc(CN2C(=O)/C(=C(\c3ccccc3)c3ccccc3OC(F)(F)F)c3ccccc32)c1`, in test [1], the Efficacy worked out at 99%. In addition, in [2], the EC50 turned out to be 7.4 µM.
The like results for `CC(C)NC(=O)c1cccc(CN2C(=O)/C(=C(\c3ccccc3)c3ccc(Cl)cc3)c3ccccc32)c1` were, in that order, 151% and 4.5 µM.
As to `Cc1cc(-c2ccc(/C=C3\SC(=S)N(c4cccc(C(=O)O)c4)C3=O)o2)c([N+](=O)[O-])cc1C`, the Activity in [5] is < 50%.
On the same count and under the same terms, the value for `O=C1N/C(=N/c2ccc(Cl)c(C(=O)O)c2)S/C1=C\c1ccc(-c2ccccc2[N+](=O)[O-])o1` was < 50%; that for `O=C1N/C(=N/c2ccc(Cl)c(C(=O)O)c2)S/C1=C\c1ccc(-c2cccc([N+](=O)[O-])c2)o1` was 176%.
For the compound `O=C(O)c1cccc(CN2C(=O)/C(=C(\c3ccccc3)c3cccnc3)c3ccccc32)c1`, in test [1], the Efficacy is 96%. In addition, the EC50 in test [2] is 3.2 µM.
As for `Cc1cc(-c2ccc(/C=C3\S/C(=N\c4ccc(F)cc4)NC3=O)o2)c([N+](=O)[O-])cc1C`, in test [5], the Activity is < 50%.
The same measure, in the same setting: then `Cc1cc(-c2ccc(/C=C3\S/C(=N\c4ccccc4C(=O)O)NC3=O)o2)c([N+](=O)[O-])cc1C`, with 55%.
For the compound `Cc1cc(-c2ccc(/C=C3\S/C(=N\c4ccc(Cl)c(C(=O)O)c4)NC3=O)o2)c([N+](=O)[O-])cc1C`, in [1], the Efficacy was 40%. The concentration giving a half-maximal response (EC50) was found to be 9.6 µM in test [6], 0.3 µM in [2], 12 µM in test [10] and 9 µM in test [11].
With `O=C1N/C(=N/c2ccc(Cl)c(C(=O)O)c2)S/C1=C\c1ccc(-c2ccccc2Cl)o1`, the Activity in test [5] was < 50%.
